Results reported in ChEMBL document CHEMBL1128530, “Alpha- and beta-adrenoceptors: from the gene to the clinic. 1. Molecular biology and adrenoceptor subclassification” (J Med Chem, 1995).

Legend:
[1] = target: T1, Alpha-1D adrenergic receptor (Rattus norvegicus, UniProt P23944); assay: Binding affinity against Alpha-1D adrenergic receptor, from rat clones.
T1 sequence (P23944 whole entry): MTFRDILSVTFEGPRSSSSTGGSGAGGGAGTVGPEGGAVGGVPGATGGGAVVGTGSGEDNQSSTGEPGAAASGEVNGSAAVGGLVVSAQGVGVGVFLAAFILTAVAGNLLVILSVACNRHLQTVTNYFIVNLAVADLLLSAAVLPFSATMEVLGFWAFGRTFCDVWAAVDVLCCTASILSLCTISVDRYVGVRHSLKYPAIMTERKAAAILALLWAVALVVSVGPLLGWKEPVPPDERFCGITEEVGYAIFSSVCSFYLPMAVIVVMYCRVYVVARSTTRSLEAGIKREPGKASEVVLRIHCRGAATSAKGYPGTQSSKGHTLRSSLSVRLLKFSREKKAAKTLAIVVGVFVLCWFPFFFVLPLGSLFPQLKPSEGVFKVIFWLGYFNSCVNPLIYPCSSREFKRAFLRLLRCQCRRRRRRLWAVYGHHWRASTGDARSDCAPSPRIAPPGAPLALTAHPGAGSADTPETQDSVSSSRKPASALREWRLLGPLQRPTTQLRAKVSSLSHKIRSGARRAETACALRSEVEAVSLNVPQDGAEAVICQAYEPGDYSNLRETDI

[2] = target: T2, Alpha-2B adrenergic receptor (Homo sapiens, UniProt P18089); assay: Binding affinity against Alpha-2B adrenergic receptor from human clones.
T2 sequence (P18089 whole entry): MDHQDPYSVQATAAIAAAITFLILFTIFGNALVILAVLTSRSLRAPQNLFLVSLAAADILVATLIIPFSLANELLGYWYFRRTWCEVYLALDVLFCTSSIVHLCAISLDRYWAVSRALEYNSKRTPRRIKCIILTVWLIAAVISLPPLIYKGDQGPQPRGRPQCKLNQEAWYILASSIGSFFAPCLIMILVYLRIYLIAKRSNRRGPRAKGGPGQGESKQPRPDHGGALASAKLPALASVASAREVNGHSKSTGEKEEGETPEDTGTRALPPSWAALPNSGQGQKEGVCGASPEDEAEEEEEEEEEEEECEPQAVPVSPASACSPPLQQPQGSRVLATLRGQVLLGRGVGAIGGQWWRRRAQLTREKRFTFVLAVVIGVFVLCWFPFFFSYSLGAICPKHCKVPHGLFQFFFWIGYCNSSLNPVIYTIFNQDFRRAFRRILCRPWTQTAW

[3] = target: T3, Alpha-2C adrenergic receptor (Homo sapiens, UniProt P18825); assay: Binding affinity against Alpha-2C adrenergic receptor from human clones.
T3 sequence (P18825 whole entry): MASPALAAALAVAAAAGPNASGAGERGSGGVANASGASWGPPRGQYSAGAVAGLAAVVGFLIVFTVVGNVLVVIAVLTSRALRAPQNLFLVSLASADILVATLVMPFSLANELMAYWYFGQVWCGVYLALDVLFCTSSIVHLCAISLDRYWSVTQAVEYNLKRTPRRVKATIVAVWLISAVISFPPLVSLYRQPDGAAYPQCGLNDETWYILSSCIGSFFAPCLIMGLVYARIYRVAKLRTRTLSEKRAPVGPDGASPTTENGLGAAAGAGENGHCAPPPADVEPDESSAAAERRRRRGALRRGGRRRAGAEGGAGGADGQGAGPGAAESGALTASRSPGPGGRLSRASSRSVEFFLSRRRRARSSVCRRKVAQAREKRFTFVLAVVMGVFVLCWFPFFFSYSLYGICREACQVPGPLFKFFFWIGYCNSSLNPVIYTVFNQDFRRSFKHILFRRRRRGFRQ

[4] = target: T4, Alpha-2A adrenergic receptor (Homo sapiens, UniProt P08913); assay: The compound was tested for binding affinity against Alpha-2A adrenergic receptor from human clones.
T4 sequence (P08913 whole entry): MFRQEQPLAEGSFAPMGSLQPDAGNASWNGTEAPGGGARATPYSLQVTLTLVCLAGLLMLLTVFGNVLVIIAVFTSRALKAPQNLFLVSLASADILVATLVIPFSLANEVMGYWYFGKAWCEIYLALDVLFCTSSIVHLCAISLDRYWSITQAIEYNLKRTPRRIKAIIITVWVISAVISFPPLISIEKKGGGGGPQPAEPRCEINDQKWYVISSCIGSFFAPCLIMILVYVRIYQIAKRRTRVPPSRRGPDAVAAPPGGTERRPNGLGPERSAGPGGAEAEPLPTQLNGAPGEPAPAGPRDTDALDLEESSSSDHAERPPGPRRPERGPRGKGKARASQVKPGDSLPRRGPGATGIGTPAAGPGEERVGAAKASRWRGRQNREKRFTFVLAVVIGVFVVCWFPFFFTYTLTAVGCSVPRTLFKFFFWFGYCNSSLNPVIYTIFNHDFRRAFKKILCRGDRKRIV
Outline: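 Human α2A-adrenoceptor clone expressed in CHO cells; radioligand binding read out as Ki (nM).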

[5] = target: T5, Alpha-1D adrenergic receptor (Homo sapiens, UniProt P25100); assay: Binding affinity against Alpha-1D adrenergic receptor, from human clones.
T5 sequence (P25100 whole entry): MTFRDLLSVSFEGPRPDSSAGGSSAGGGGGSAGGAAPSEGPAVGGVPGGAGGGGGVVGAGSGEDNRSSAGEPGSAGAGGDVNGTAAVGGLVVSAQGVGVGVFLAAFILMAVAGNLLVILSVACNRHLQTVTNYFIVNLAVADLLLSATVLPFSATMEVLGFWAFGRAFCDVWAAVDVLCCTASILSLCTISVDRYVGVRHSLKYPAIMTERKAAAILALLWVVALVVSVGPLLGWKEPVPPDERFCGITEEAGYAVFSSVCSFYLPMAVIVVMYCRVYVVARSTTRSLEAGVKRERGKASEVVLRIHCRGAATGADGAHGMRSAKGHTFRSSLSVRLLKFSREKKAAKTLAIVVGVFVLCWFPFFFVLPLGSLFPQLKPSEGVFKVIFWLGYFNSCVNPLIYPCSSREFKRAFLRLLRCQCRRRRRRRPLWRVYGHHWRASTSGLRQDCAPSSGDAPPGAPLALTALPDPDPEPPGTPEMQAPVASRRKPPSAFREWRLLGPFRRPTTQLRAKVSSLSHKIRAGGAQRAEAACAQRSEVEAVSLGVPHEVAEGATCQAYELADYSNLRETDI

Row | SMILES | Ki [1] | Ki [2] | Ki [3] | Ki [4] | Ki [5]
1 | COc1cccc(OC)c1OCCNCC1COc2ccccc2O1 (stereo not drawn) | 1.2 nM | 28 nM | 0.8 nM | – | –
2 | COc1ccccc1N1CCN(CCCNc2c(C)c(=O)n(C)c(=O)n2C)CC1 | 186 nM | 406 nM | 131 nM | 612 nM | 21 nM
3 | O=C(NC1CCN(CCc2c[nH]c3ccccc23)CC1)c1ccccc1 [INDORAMIN] | 611 nM | 528 nM | 476 nM | 2240 nM | 110 nM
